Source: PubChem BioAssay
CYP2C19 activ = cytochrome P450 2C19 (human) activation; P33261; recombinant CYP2C19, luciferin-H EGE luminescence; hits give high values; 0 = fully inhibited enzyme, 1 = untreated enzyme; activation factor at 5 µM; 96,000 tested, under 10 active; AID 1025;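 active means activation factor of at least 2 at 5 µM in the primary screen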;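 further: 0 = wells with 2.5 mM tranylcypromine and 1 = vehicle-only wells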
CYP2C9 activ = increases human cytochrome P450 2C9 activity. P11712. recombinant CYP2C9, luciferin-H conversion, luminescence; hits give high values; factor 1 = untreated enzyme, 0 = blocked. activation factor at 5 µM. actives 1.4% (n = 96,000). AID 1024;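 active means activation factor of 2 or more for CYP2C9 at a 5 µM dose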;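 further: 0 = sulfaphenazole-blocked wells and 1 = vehicle-only wells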
Target sequence (P11712 whole entry, looked up): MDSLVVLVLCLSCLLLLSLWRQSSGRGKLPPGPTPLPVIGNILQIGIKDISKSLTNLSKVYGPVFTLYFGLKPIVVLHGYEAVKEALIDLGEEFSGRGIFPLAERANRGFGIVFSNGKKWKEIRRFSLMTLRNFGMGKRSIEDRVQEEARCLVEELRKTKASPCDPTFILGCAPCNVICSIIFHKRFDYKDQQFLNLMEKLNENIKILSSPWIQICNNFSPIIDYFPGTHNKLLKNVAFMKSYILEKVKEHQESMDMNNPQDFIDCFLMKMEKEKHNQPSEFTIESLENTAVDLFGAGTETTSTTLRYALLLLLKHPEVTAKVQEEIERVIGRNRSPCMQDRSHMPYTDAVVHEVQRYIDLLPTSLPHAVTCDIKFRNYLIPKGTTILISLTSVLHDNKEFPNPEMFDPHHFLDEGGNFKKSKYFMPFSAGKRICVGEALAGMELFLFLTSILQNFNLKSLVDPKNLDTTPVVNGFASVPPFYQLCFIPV
CYP2C19 inh = human CYP2C19 inhibition; CYP2C19 Supersomes, luciferin-H EGE luminescence, 30 min; inhibition, % at 5 µM; actives 21% (n = 96,000);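 active means CYP2C19 inhibition above a set limit at 5 µM in the primary screen, cut at about 50% in these data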;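 further: plate controls were negative control wells for no effect and 2.5 mM tranylcypromine positive control for full effect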
Ecoli tolC = E. coli tolC mutant growth inhibition; E. coli BW25113 tolC mutant growth, OD615; actives 2.2% (n = 65,000); AID 573; growth inhibition, % at 10 µM (by protocol);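 active means growth inhibition at or above a cutoff equal to the mean over every tested compound plus 3 SD, cut at about 60% in these data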;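 further: growth measured after 20 h incubation at 37 °C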
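Test system: tolC-deleted E. coli BW25113 | Medium: LB with kanamycin 50 µg/mL | Compound dosing: Single concentration, 10 µM final per compound | Schedule: 37 °C, 20 h exposure | Measured by: OD at 615 nm | Evaluation: Percent growth inhibition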
CYP2C9 inh = inhibitors of human CYP2C9; P11712; CYP2C9 Supersomes, luciferin-H conversion, luminescence; inhibition, % at 5 µM; actives 20% (n = 96,000); AID 777;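 active means blocking of liver enzyme CYP2C9 beyond about 50% at 5 µM, limit read from the data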
Ecoli WT expand = E. coli BW25113 growth inhibition, expanded screen; OD600 absorbance; growth inhibition, % at 100 µM; AID 710; actives 0.15% (n = 98,000);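 active means growth inhibition above about 50% at one test dose, limit read from the data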;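 further: growth measured after 20 h incubation at 37 °C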
* hit, by the source's call; . = no result shown. Rows were chosen to be rich in hits. Some 29% of all compounds tested hit in one or more screens of this group.

SMILES	CYP2C19 activ	CYP2C9 activ	CYP2C19 inh	Ecoli tolC	CYP2C9 inh	Ecoli WT expand
COc1ccc(N(C(C)=O)S(=O)(=O)c2cc(OC)ccc2OC)cc1	0.7	0.5	28	-12	50*	3
N#Cc1ccccc1CSc1ccccn1	0.4	1	56*	8	5	11
COc1ccc(CCN=CC2=C(O)CCCC2=O)cc1OC	1.1	1.1	-10	-4	-12	-2
O=C(NCC1CCCO1)c1cc(-c2ccncc2)nc2ccc(S(=O)(=O)N3CCOCC3)cc12 (stereo unspecified)	0.3	0.3	72*	-15	70*	-11
Cc1ccccc1OCCN1C(=O)NC2(CCCc3ccccc32)C1=O (stereo unspecified)	0.6	1.5	35	.	-54	-1
CCCCC(c1nnnn1C1CCCC1)N1CCN(C(=O)c2ccco2)CC1 (stereo unspecified)	0.3	0.3	73*	3	69*	4
O=C(COc1ccccc1-c1ccccc1)N/N=C/c1cccc2ccccc12	0.7	0.9	31	.	12	-22
CCc1nnc(NC(=O)CSc2nccn2-c2cccc(C)c2C)s1	0.7	0.5	27	11	53*	-12
Cc1nnc(SCc2ccon2)n1-c1ccccc1	.	.	.	-16	.	.
Cn1cc(CN2CCc3ccccc3C2)c2ccccc21	0	1.4	96*	-5	-40	11
COC(=O)Cn1c(CN2CCN(c3ccc(F)cc3)CC2)nc2c1c(=O)n(C)c(=O)n2C	0.8	0.8	25	-2	23	4
Cc1ccccc1OCC(=O)Nc1cccc(N(C)S(C)(=O)=O)c1	0.3	0.2	69*	6	79*	10
Cn1cc(SCC(=O)Nc2ccc3c(c2)OCCO3)c2ccccc21	0.4	0.6	63*	.	43	-16
Cc1ccc(S(=O)(=O)N2CCN(S(=O)(=O)N(C)C)CC2)c(C)c1	0.7	0.9	34	.	7	-3
Cc1ccc(Nc2nc(C(=O)NCCCN3CCOCC3)cs2)cc1	0.7	0.7	28	-3	26	2
c1ccc(COc2ccc(OCCOCCn3cncn3)cc2)cc1	0.7	0.7	31	6	30	-5
CCOC(=O)c1cn(CC)c2cc(N3CCCCC3)c(F)cc2c1=O	.	.	.	100*	.	.
CCOC(=O)N1CCC(NC(=O)C2CCN(S(=O)(=O)N3CCC(C)CC3)CC2)CC1	1	0.8	4	-4	21	-7
CN(C(=O)COc1cc(=O)n(C)c2ccccc12)c1ccc(Br)cc1	0.9	0.3	8	13	67*	-6
O=C(CSc1ncn[nH]1)Nc1ccccc1C(=O)O	1	1	-5	-22	1	0
COc1ccc(-c2nnc(SCc3nnc(-c4ccccc4)o3)n2C)cc1OC	0.9	0.8	14	1	20	4
CCOC(=O)c1cc(-c2ccc(OC)cc2)nc2c1c(C)nn2CCC#N	0.8	0.8	18	.	19	-5
COC(=O)CSC1=C(C#N)C(c2ccc3c(c2)OCO3)C2=C(CCCC2=O)N1 (stereo unspecified)	0.3	0.1	74*	.	86*	-2
COc1ccc(Cn2nnc3c(=O)[nH]c(C4CCCN(C(=O)c5ccccc5)C4)nc32)cc1 (stereo unspecified)	.	.	.	8	.	5
Cc1ccc(NC(=O)CN(C)S(=O)(=O)c2cccs2)cc1C	0.2	0.8	79*	.	17	-2
SMILES	CYP2C19 activ	CYP2C9 activ	CYP2C19 inh	Ecoli tolC	CYP2C9 inh	Ecoli WT expand
COc1ccc2c(c1)C(C)CC(C)(C)N2C(=O)CSc1nc2ccccc2s1 (stereo unspecified)	0.3	0.5	71*	.	54*	-34
CCCCCCCC(=O)N/N=C/c1ccco1	0.6	0.9	42	.	10	14
CC(=O)C1=C(O)C(=O)N(c2cccc(C(=O)O)c2)C1c1ccc(F)cc1 (stereo unspecified)	.	.	.	6	.	.
COc1cc2nc(SCc3c(C)noc3C)n(CCC3=CCCCC3)c(=O)c2cc1OC	0.7	0.3	33	2	74*	-3
COC(=O)C1=C(N)Oc2cc(C)n(Cc3cccnc3)c(=O)c2C1c1cc(OC)ccc1OC (stereo unspecified)	0.6	0.8	36	-14	23	-6
CCN(CC)S(=O)(=O)c1ccc(C)c(C)c1	0.2	3.4*	82*	.	-237	6
Cc1cccc2c(=O)oc(-c3ccc4c(c3)C(=O)N(CC3CCCO3)C4=O)nc12 (stereo unspecified)	.	.	.	-9	.	.
Cc1ccc(S(=O)(=O)CCc2ccccn2)cc1	0.7	1.2	26	-1	-16	-3
CC(C)(C)c1ccc(S(=O)(=O)N2CCCC2C(=O)NC2=NCCS2)cc1 (stereo unspecified)	0.9	0.2	8	7	76*	-1
CC(NC(=O)c1cccs1)C(c1cccs1)N1CCOCC1 (stereo unspecified)	.	.	.	-17	.	.
COC(=O)C1=C(COc2ccc(F)cc2)NC(=O)NC1c1ccc(C)cc1C (stereo unspecified)	1	1	2	.	-2	-7
CCCn1c(SCc2nc3sc(C)c(C)c3c(=O)[nH]2)nc2ccccc2c1=O	0.6	0.3	37	.	66*	-1
COc1ccccc1CNC(=O)CCCOc1cc(=O)n(C)c2ccccc12	1	1.3	4	.	-28	-4
C=CCOC(=O)C1=C(C)NC(=O)NC1/C=C/c1ccccc1 (stereo unspecified)	0.9	0.7	14	6	28	-10
O=C(CN(CC1CCCO1)C(=O)CNS(=O)(=O)c1ccc(Cl)cc1)NCCc1ccccc1 (stereo unspecified)	0.8	0.8	25	.	17	10
Cn1nc(CC(=O)Nc2cccc3ncccc23)c2ccccc2c1=O	1.1	1.1	-12	-5	-7	-4
COc1cc(C2C(C(=O)OC(C)C)=C(C)Nc3[nH]c(=O)[nH]c(=O)c32)ccc1O (stereo unspecified)	0.2	0.5	82*	-4	50	4
O=C(c1ccc(Br)o1)N1CCN(c2ccc3nnc(-c4ccccc4)n3n2)CC1	0.2	0.1	79*	28	88*	7
Clc1ccc(CN2C3=NCCN3c3ccccc32)cc1Cl	0.6	1.1	41	31	-11	37
Clc1ccc(CNC2CCCC2)c(Cl)c1	0.2	1.1	77*	.	-11	5
Cc1sc2nc(CN3CCN(S(=O)(=O)c4cccc5nonc45)CC3)[nH]c(=O)c2c1C	1.1	1	-6	2	1	-2
COc1cccc(C2NC(=O)NC(C)=C2C(=O)Nc2cccc(C)c2C)c1 (stereo unspecified)	0.9	1	12	-12	2	-4
COc1ccc(N2C(=O)CCC(C(=O)c3ccccc3)=C2C)cc1	0.1	0.6	95*	-1	37	2
C=CCSC(=C(C#N)C#N)c1cc2c([nH]1)CCCC2	0.6	0.4	42	.	63*	14
COC(=O)CCC(=O)Nc1cccc(C(=O)Nc2cccc(Cl)c2)c1	0.8	0.7	24	.	35	8
COC(=O)CSc1ccc2c(N)c(C(=O)OC)sc2c1	0.6	0.7	39	-16	33	4
CCc1ccccc1-n1c(-c2ccncc2)n[nH]c1=S	0.3	0.3	68*	-9	68*	-12
CCc1cccc(NC(=O)COc2ccccc2)c1	0.5	1	52*	.	5	4
